Laboratory results as given in ChEMBL document CHEMBL3585325, “Discovery of (1R,2S)-2-{[(2,4-Dimethylpyrimidin-5-yl)oxy]methyl}-2-(3-fluorophenyl)-N-(5-fluoropyridin-2-yl)cyclopropanecarboxamide (E2006): A Potent and Efficacious Oral Orexin Receptor Antagonist” (J Med Chem, 2015).

How the values were obtained:
CYP3A [1] = biological target: T1, CYP3A (Homo sapiens, UniProt P08684+P20815+P24462+Q9HB55); assay: Inhibition of CYP3A in human liver microsomes assessed as enzyme activity using midazolam as substrate incubated for 30 mins prior to substrate addition for 10 mins by LC-MS/MS analysis; assay type: ADME; conditions: probe midazolam
Method in brief: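 Compound preincubated 30 min at 37 °C with human liver microsomes (0.2 mg/mL), with or without an NADPH-generating system. The mix was diluted 10-fold into a marker-substrate cocktail plus NADPH system and incubated 10 min at 37 °C. Marker metabolites were measured by LC-MS/MS; residual activity with NADPH was expressed relative to without.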

Mus musculus [2] = assay: Sleep promoting activity in C57BL/6NCrlCrlj mouse assessed as reduction in wakefulness time at 30 mg/kg, po administered immediately prior to beginning of dark cycle measured during first 3 hrs after drug administration by electroencephalogram/electromyogram analysis (reference value: 116.7 min); assay type: functional
Method in brief: (§1)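 Male C57BL/6NCrlCrlj mice implanted with EEG/EMG electrodes were dosed orally in 10% Cremophor EL, 5% DMSO in saline just before lights-off (ZT12) and recorded from ZT12 to ZT20. Group sizes were n=6 dosed and n=7 vehicle. Stages were scored by software with blinded visual confirmation; cumulative first-3-h times are mean with SEM. Dunnett's test was run after one-way ANOVA.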

[3] = AUC (0 to infinity) in C57BL/6NCrlCrlj mouse at 30 mg/kg, po by LC-MS/MS analysis; assay type: ADME, organism-based; design: dose 30 mg/kg, time infinity, route oral; conditions: in vivo
[4] = Drug uptake in C57BL/6NCrlCrlj mouse CSF at 10 mg/kg, po administered as single dose measured after 1 hr by LC-MS/MS analysis; assay type: ADME, organism-based, Cerebrospinal fluid; conditions: read-out: Drug uptake
Method in brief: (§2)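 Male C57BL/6NCrlCrlj mice given a single 10 mg/kg oral dose as a suspension in 0.5% aqueous methylcellulose. At 1 or 3 h, under pentobarbital anesthesia, CSF was taken from the cisterna magna and then blood from the abdominal aorta (spun to plasma). Samples were acetonitrile-precipitated with deuterated internal standard and run by LC-MS/MS. Values are mean with SEM.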

[5] = Tmax in C57BL/6NCrlCrlj mouse at 10 mg/kg, po by LC-MS/MS analysis; assay type: ADME, organism-based; conditions: in vivo
Method in brief: (§3)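 Male C57BL/6NCrlCrlj mice dosed orally at 10 mg/kg in 10% Cremophor EL, 5% DMSO in saline. Tail-vein blood was taken at set time points and spun to plasma. Quantified by LC-MS/MS (MRM, positive mode) with internal standard and a 1/x²-weighted calibration. Parameters came from noncompartmental analysis.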

[6] = AUC (0 to infinity) in C57BL/6NCrlCrlj mouse at 1 mg/kg, iv by LC-MS/MS analysis; assay type: ADME, organism-based; design: dose 1 mg/kg, time infinity, route intravenous; conditions: in vivo
Method in brief: (§4)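 Male C57BL/6NCrlCrlj mice dosed intravenously at 1 mg/kg in 10% DMSO in water. Blood was taken from the tail vein at set time points and spun to plasma. Concentrations were measured by LC-MS/MS (MRM, positive mode) against a 1/x²-weighted standard curve with internal standard. Parameters came from noncompartmental analysis.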

[7] = Plasma clearance in C57BL/6NCrlCrlj mouse at 1 mg/kg, iv by LC-MS/MS analysis; assay type: ADME, organism-based; method in brief: as §4
[8] = Tmax in C57BL/6NCrlCrlj mouse at 30 mg/kg, po by LC-MS/MS analysis; assay type: ADME, organism-based; conditions: in vivo
[9] = Volume of distribution at steady state in C57BL/6NCrlCrlj mouse at 1 mg/kg, iv by LC-MS/MS analysis; assay type: ADME, organism-based; conditions: in vivo, read-out: Vdss; method in brief: as §4
[10] = Plasma concentration in C57BL/6NCrlCrlj mouse at 10 mg/kg, po administered as single dose measured after 3 hrs by LC-MS/MS analysis; assay type: ADME, organism-based; method in brief: as §2
[11] = Drug uptake in C57BL/6NCrlCrlj mouse CSF at 10 mg/kg, po administered as single dose measured after 3 hrs by LC-MS/MS analysis; assay type: ADME, organism-based, Cerebrospinal fluid; conditions: read-out: Drug uptake; method in brief: as §2
Mus musculus [12] = assay: Sleep promoting activity in C57BL/6NCrlCrlj mouse assessed as increase in REM sleep at 10 mg/kg, po administered immediately prior to beginning of dark cycle measured during first 3 hrs after drug administration by electroencephalogram/electromyogram analysis (reference value: 0.6 min); assay type: functional; method in brief: as §1
[13] = Plasma protein binding in C57BL/6N mouse at 10 mg/kg, po administered as single dose by equilibrium dialysis method; assay type: ADME, organism-based; conditions: read-out: PPB (converted)
Mus musculus [14] = assay: Sleep promoting activity in C57BL/6NCrlCrlj mouse assessed as increase in REM sleep at 30 mg/kg, po administered immediately prior to beginning of dark cycle measured during first 3 hrs after drug administration by electroencephalogram/electromyogram analysis (reference value: 0.6 min); assay type: functional; method in brief: as §1
CYP3A [15] = biological target: T1, CYP3A; assay: Time dependent inhibition of CYP3A in human liver microsomes assessed as enzyme activity using midazolam as substrate at 10 uM incubated for 30 mins prior to substrate addition for 10 mins by LC-MS/MS analysis; assay type: ADME; design: scale not given: the % may be the effect or the level left; conditions: probe midazolam, read-out: Activity
Method in brief: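 Test compound at 10 μM preincubated 30 min at 37 °C with human liver microsomes (0.2 mg/mL), with or without an NADPH-generating system. Mixture then diluted 10-fold into a marker-substrate cocktail plus NADPH system and incubated 10 min at 37 °C. Midazolam served as the CYP3A probe. Metabolites measured by LC−MS/MS. Result is the residual activity with NADPH relative to without, as % of control.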

[16] = biological target: Voltage-gated inwardly rectifying potassium channel KCNH2 (Homo sapiens, UniProt Q12809); assay: Inhibition of human ERG
Sequence of Voltage-gated inwardly rectifying potassium channel KCNH2 (Q12809 whole entry): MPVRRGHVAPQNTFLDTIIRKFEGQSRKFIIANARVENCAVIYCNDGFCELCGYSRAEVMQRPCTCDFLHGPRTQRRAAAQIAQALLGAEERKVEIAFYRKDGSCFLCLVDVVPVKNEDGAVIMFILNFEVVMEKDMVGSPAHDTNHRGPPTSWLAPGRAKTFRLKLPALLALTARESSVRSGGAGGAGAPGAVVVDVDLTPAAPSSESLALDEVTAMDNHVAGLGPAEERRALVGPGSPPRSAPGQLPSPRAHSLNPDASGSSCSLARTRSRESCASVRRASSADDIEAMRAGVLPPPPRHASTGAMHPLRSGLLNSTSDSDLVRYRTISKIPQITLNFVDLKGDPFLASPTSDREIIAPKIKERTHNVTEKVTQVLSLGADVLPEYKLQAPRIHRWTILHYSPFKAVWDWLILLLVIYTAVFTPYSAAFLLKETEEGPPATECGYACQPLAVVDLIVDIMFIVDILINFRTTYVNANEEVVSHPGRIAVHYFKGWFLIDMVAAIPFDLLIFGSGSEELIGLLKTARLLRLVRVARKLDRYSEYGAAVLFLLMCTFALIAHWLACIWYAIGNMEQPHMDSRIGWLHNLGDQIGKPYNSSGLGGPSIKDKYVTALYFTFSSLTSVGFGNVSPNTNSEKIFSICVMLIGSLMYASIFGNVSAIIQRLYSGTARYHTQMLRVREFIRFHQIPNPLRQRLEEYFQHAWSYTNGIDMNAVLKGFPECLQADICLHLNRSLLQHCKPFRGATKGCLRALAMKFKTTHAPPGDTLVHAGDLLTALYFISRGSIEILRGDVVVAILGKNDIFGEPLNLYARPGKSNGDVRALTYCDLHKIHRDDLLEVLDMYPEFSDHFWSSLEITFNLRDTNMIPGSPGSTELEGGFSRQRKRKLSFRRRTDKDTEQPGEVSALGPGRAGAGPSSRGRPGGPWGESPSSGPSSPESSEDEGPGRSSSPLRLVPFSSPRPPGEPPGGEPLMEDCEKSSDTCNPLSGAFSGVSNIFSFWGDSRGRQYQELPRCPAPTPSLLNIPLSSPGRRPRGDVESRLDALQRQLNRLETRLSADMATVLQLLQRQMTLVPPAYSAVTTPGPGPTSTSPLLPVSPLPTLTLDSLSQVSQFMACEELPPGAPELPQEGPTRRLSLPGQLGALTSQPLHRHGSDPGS

Cytochrome P450 2C8 = biological target: T2, Cytochrome P450 2C8 (Homo sapiens, UniProt P10632); assay: Inhibition of CYP2C8 in human liver microsomes using rosiglitazone as susbtrate incubated for 30 mins prior to substrate addition for 10 mins by LC-MS/MS analysis; assay type: ADME
T2 sequence (P10632 whole entry): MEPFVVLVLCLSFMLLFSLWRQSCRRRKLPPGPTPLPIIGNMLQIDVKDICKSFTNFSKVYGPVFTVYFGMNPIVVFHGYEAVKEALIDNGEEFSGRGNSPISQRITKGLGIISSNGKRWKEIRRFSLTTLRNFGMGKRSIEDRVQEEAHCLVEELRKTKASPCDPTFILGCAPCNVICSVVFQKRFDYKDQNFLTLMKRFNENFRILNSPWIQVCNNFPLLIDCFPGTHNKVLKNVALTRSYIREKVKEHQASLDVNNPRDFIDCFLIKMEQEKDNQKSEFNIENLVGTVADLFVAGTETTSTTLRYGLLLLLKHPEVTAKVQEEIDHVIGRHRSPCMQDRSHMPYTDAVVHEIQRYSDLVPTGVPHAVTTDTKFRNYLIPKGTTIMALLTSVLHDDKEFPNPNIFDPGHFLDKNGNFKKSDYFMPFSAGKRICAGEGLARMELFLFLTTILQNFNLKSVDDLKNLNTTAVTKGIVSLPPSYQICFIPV

Cytochrome P450 2C9 = Cytochrome P450 2C9 (Homo sapiens, UniProt P11712); assay: Inhibition of CYP2C9 in human liver microsomes using tolbutamide as susbtrate incubated for 30 mins prior to substrate addition for 10 mins by LC-MS/MS analysis; assay type: ADME
Sequence of Cytochrome P450 2C9 (P11712 whole entry): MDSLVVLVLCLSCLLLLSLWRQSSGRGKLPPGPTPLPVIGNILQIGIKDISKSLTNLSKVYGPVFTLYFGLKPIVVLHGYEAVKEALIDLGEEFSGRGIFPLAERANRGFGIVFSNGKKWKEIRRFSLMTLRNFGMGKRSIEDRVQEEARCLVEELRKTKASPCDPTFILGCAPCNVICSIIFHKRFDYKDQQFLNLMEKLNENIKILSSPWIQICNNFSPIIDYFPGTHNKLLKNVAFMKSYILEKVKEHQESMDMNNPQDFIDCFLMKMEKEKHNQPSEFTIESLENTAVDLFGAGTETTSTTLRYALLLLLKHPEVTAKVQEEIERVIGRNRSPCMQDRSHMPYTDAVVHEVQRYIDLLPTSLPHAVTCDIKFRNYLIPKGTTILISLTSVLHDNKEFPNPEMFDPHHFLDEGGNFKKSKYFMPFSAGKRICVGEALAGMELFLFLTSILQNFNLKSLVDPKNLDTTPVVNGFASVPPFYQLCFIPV

[17] = Cmax in C57BL/6NCrlCrlj mouse at 10 mg/kg, po by LC-MS/MS analysis; assay type: ADME, organism-based; design: dose 10 mg/kg, route oral; conditions: in vivo; method in brief: as §3
[18] = AUC (0 to infinity) in C57BL/6NCrlCrlj mouse at 10 mg/kg, po by LC-MS/MS analysis; assay type: ADME, organism-based; design: dose 10 mg/kg, route oral, time infinity; conditions: in vivo; method in brief: as §3

Question: For `Cc1ncc(OC[C@@]2(c3cccc(F)c3)C[C@H]2C(=O)Nc2ccc(F)cn2)c(C)n1` [LEMBOREXANT], which IC50 at 30 min (CYP3A [1]) is on record?
Answer: Its IC50 at 30 min is greater than 20 µM.

Question: And the Time (Mus musculus [2])?
Answer: Its Time is 75.3 min.

Question: And the AUC(0-inf) [3]?
Answer: Its AUC(0-inf) is 4130 ng·h/mL.

Question: What about the concentration at 1 h [4] of the same molecule?
Answer: The concentration at 1 h was 32.8 nM.

Question: And the Tmax [5]?
Answer: The Tmax was 15 min.

Question: And the AUC(0-inf) [6]?
Answer: Its AUC(0-inf) is 1030 ng·h/mL.

Question: What about the clearance [7] of the same molecule?
Answer: Its clearance is 17.7 mL/min/kg.

Question: And the Tmax [8]?
Answer: The Tmax was 60 min.

Question: And the Vd [9]?
Answer: Its Vd is 2.71 L/kg.

Question: What about the concentration at 3 h [10] of the same molecule?
Answer: Its concentration at 3 h is 158 nM.

Question: What about the concentration at 3 h [11] of the same molecule?
Answer: Its concentration at 3 h is 7.6 nM.

Question: And the Time (Mus musculus [12])?
Answer: The Time was 3.6 min.

Question: What about the fraction unbound [13] of the same molecule?
Answer: Its fraction unbound is 0.148.

Question: And the Time (Mus musculus [14])?
Answer: Its Time is 9.3 min.

Question: What about the activity at 10 min, 10 µM (CYP3A [15]) of the same molecule?
Answer: The activity at 10 min, 10 µM was 76%.

Question: And the IC50 [16]?
Answer: Its IC50 is 6.1 µM.

Question: What about the IC50 (Cytochrome P450 2C8) of the same molecule?
Answer: Its IC50 is greater than 20 µM.

Question: And the IC50 (Cytochrome P450 2C9)?
Answer: The IC50 was greater than 20 µM.

Question: And the Cmax [17]?
Answer: The Cmax was 488 ng/mL.

Question: And the AUC(0-inf) [18]?
Answer: The AUC(0-inf) was 1910 ng·h/mL.
